Test results reported in ChEMBL document CHEMBL1148971, “Bioactive rearranged and halogenated semisynthetic derivatives of the marine natural product sarcophine” (J Nat Prod, 2004).
The source made the active and inactive calls. The calls are words filed in the database; no cut-off is given here.

Tests used:
Assay type in all cases: functional, cell-based
+SA cell [1] = assay: Antiproliferative activity against mouse +SA cells assessed as decrease in cell growth up to 100 uM after 4 days by MTT assay
Procedure, shortened: (§1)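 Highly malignant +SA mouse mammary epithelial cells were grown in serum-free medium with 10 ng/mL EGF and 10 µg/mL insulin as mitogens. Cells were seeded at 5 × 10^4 cells/well, 6 wells per group, and fed medium containing compound over 0.01-1000 µM for 4 days. Viable cell number was read by MTT colorimetric assay and reported as mean cell count/well + SEM.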

+SA cell [2] = assay: Antiproliferative activity against mouse +SA cells assessed as decrease in cell growth at 100 to 1000 uM after 4 days by MTT assay; procedure, shortened: as §1
+SA cell [3] = assay: Antiproliferative activity against mouse +SA cells assessed as decrease in cell growth at 0 to 10 uM after 4 days by MTT assay; procedure, shortened: as §1

| Structure (SMILES) | Activity (+SA cell [1]) | Activity (+SA cell [2]) | Activity (+SA cell [3]) |
| --- | --- | --- | --- |
| CC1=C2CC/C(C)=C/CC/C(C)=C/CC/C(C)=C/[C@@H]2OC1=O | Active |  |  |
| CC1=C2CC/C(C)=C/CC[C@@H](C)C(=O)CC/C(C)=C/[C@@H]2OC1=O | inactive |  |  |
| CC1=C2CC/C(C)=C/CC[C@]3(C)O[C@H]3CC/C(C)=C/[C@@H]2OC1=O |  | Active | inactive |
| CC1=C2CC[C@H](C)[C@H]3CC[C@](C)(O)[C@H](CC/C(C)=C/[C@@H]2OC1=O)O3 (mixture of isomers) | inactive |  |  |
| CC1=C2CC[C@@](C)(O)CCC[C@](C)(O)[C@@H]3CC[C@@](C)(C[C@@H]2OC1=O)O3 (relative stereo) | inactive |  |  |
| CC1=C2CC[C@H](C)[C@@H]3CC[C@](C)(O)[C@H](CC/C(C)=C/[C@@H]2OC1=O)O3 (relative stereo) | inactive |  |  |
| CC1=C2CC[C@H](C)[C@@H]3CC[C@](C)(O)[C@H](CC[C@@](C)(O)C[C@@H]2OC1=O)O3 (relative stereo) | inactive |  |  |
| CC1=C2CC[C@]3(C)O[C@@H](CC/C(C)=C/[C@@H]2OC1=O)[C@@](C)(O)CC[C@@H]3Br (relative stereo) | Active |  |  |
| CC1=C2CC[C@]3(C)O[C@@H](CC/C(C)=C/[C@@H]2OC1=O)[C@@](C)(O)CC[C@H]3Br (relative stereo) | inactive |  |  |
